Experimental data taken from ChEMBL document CHEMBL4382192, “Discovery of a potent dual ALK and EGFR T790M inhibitor” (Eur J Med Chem, 2017).
pEC50: −log10 of the molar value.

What was measured:
BaF3 = assay: Antiproliferative activity against mouse BAF3 cells assessed as reduction in cell viability after 72 hrs by MTS assay; assay type: cell-based; settings: BaF3, 72 h
[1] = Tmax in mouse at 10 mg/kg, po; assay type: ADME, organism-based; settings: in vivo
[2] = molecular target: AP2-associated protein kinase 1 (Homo sapiens) (UniProt Q2M2I8); assay: Binding affinity to human wild-type AAK1 (G25 to L333 residues) expressed in bacterial expression system assessed as residual binding level at 1 uM by Kinomescan method relative to control
[3] = molecular target: BMP-2-inducible protein kinase (Homo sapiens) (UniProt Q9NSY1); assay: Binding affinity to wild-type human partial length BIKE (S34 to N329 residues) expressed in bacterial expression system assessed as residual binding level at 1 uM by Kinomescan method relative to control
[4] = molecular target: Bone morphogenetic protein receptor type-2 (Homo sapiens) (UniProt Q13873); assay: Binding affinity to wild-type human partial length BMPR2 (R179 to Q526 residues) expressed in mammalian expression system assessed as residual binding level at 1 uM by Kinomescan method relative to control
[5] = molecular target: Calcium/calmodulin-dependent protein kinase type 1G (Homo sapiens) (UniProt Q96NX5); assay: Binding affinity to wild-type human partial length CAMK1G (M1 to A342 residues) expressed in bacterial expression system assessed as residual binding level at 1 uM by Kinomescan method relative to control
[6] = molecular target: Cyclin-dependent kinase 4/cyclin D1 (Homo sapiens) (UniProt P11802+P24385); assay: Binding affinity to wild-type human full length CDK4/cyclinD1 (M1 to E303 residues) expressed in mammalian expression system assessed as residual binding level at 1 uM by Kinomescan method relative to control
[7] = molecular target: Serine/threonine-protein kinase 17B (Homo sapiens) (UniProt O94768); assay: Binding affinity to wild-type human full length DRAK2 (M1 to C372 residues) expressed in bacterial expression system assessed as residual binding level at 1 uM by Kinomescan method relative to control
[8] = molecular target: Ephrin type-A receptor 8 (Homo sapiens) (UniProt P29322); assay: Binding affinity to wild-type human partial length EPHA8 (Q608 to C920 residues) expressed in bacterial expression system assessed as residual binding level at 1 uM by Kinomescan method relative to control
[9] = molecular target: Receptor tyrosine-protein kinase erbB-2 (Homo sapiens, UniProt P04626); assay: Binding affinity to wild-type human partial length ERBB2 (K646 to V1225 residues) expressed in mammalian expression system assessed as residual binding level at 1 uM by Kinomescan method relative to control
[10] = molecular target: Interleukin-1 receptor-associated kinase 3 (Homo sapiens) (UniProt Q9Y616); assay: Binding affinity to wild-type human partial length IRAK3 (V147 to E596 residues) expressed in bacterial expression system assessed as residual binding level at 1 uM by Kinomescan method relative to control
[11] = molecular target: Tyrosine-protein kinase JAK2 (Homo sapiens) (UniProt O60674); assay: Binding affinity to wild-type human partial length JAK2 JH1 catalytic domain (A829 to G1132 residues) expressed in mammalian expression system assessed as residual binding level at 1 uM by Kinomescan method relative to control
[12] = molecular target: Leukocyte tyrosine kinase receptor (Homo sapiens) (UniProt P29376); assay: Binding affinity to wild-type human partial length LTK (P422 to S744 residues) expressed in bacterial expression system assessed as residual binding level at 1 uM by Kinomescan method relative to control
[13] = molecular target: Serine/threonine-protein kinase MARK2 (Homo sapiens) (UniProt Q7KZI7); assay: Binding affinity to wild-type human partial length MARK2 (M1 to R450 residues) expressed in bacterial expression system assessed as residual binding level at 1 uM by Kinomescan method relative to control
[14] = molecular target: Macrophage-stimulating protein receptor (Homo sapiens) (UniProt Q04912); assay: Binding affinity to wild-type human partial length MST1R (I1057 to L1363 residues) expressed in bacterial expression system assessed as residual binding level at 1 uM by Kinomescan method relative to control
[15] = molecular target: Serine/threonine-protein kinase 26 (Homo sapiens) (UniProt Q9P289); assay: Binding affinity to wild-type human full length MST4 (M1 to P416 residues) expressed in mammalian expression system assessed as residual binding level at 1 uM by Kinomescan method relative to control
Summary of the method: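 Single-point kinome-wide KINOMEscan binding panel, test compound at 1 μM, run by the provider's standard protocol.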

[16] = molecular target: Phosphatidylinositol 4-phosphate 5-kinase type-1 alpha (Homo sapiens) (UniProt Q99755); assay: Binding affinity to wild-type human full length PIP5K1A (M1 to H562 residues) expressed in bacterial expression system assessed as residual binding level at 1 uM by Kinomescan method relative to control
[17] = system: Proto-oncogene tyrosine-protein kinase receptor Ret (Homo sapiens), P07949 [V804M]; assay: Binding affinity to human partial length RET V804M mutant (E713 to D1014 residues) expressed in bacterial expression system assessed as residual binding level at 1 uM by Kinomescan method relative to control
Summary of the method: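 Kinome-wide selectivity panel run by the KINOMEscan method, with the test compound at a single concentration of 1 μM. Wild-type and mutant kinases were profiled in the same screen.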

[18] = molecular target: Ribosomal protein S6 kinase alpha-4 (Homo sapiens) (UniProt O75676); assay: Binding affinity to wild-type human partial length C-terminal RPS6KA4 kinase domain 2 (M375 to T705 residues) expressed in mammalian expression system assessed as residual binding level at 1 uM by Kinomescan method relative to control
[19] = molecular target: Ribosomal protein S6 kinase alpha-1 (Homo sapiens) (UniProt Q15418); assay: Binding affinity to wild-type human partial length C-terminal RSK1 kinase domain 2 (P360 to L681 residues) expressed in bacterial expression system assessed as residual binding level at 1 uM by Kinomescan method relative to control
[20] = molecular target: Serine/threonine-protein kinase tousled-like 1 (Homo sapiens) (UniProt Q9UKI8); assay: Binding affinity to wild-type human partial length TLK1 (K447 to A754 residues) expressed in bacterial expression system assessed as residual binding level at 1 uM by Kinomescan method relative to control
[21] = molecular target: Testis-specific serine/threonine-protein kinase 1 (Homo sapiens) (UniProt Q9BXA7); assay: Binding affinity to wild-type human full length TSSK1B (M1 to Q367 residues) expressed in bacterial expression system assessed as residual binding level at 1 uM by Kinomescan method relative to control
[22] = molecular target: Vascular endothelial growth factor receptor 2 (Homo sapiens) (UniProt P35968); assay: Binding affinity to wild-type human partial length VEGFR2 (R787 to P1253 residues) expressed in mammalian expression system assessed as residual binding level at 1 uM by Kinomescan method relative to control
[23] = molecular target: Phosphatidylinositol 3-kinase catalytic subunit type 3 (Homo sapiens) (UniProt Q8NEB9); assay: Binding affinity to wild-type human partial length VPS34 (S282 to H879 residues) expressed in mammalian expression system assessed as residual binding level at 1 uM by Kinomescan method relative to control

Macrophage-stimulating protein receptor (Homo sapiens), sequence (Q04912 25-304 limits assumed): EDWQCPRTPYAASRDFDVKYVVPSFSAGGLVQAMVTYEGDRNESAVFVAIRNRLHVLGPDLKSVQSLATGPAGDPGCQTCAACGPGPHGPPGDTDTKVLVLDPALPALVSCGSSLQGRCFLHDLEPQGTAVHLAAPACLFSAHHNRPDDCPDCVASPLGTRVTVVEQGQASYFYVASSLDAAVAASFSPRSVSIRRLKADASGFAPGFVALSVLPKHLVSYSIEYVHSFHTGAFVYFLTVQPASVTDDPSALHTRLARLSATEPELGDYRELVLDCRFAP
Macrophage-stimulating protein receptor (Homo sapiens), sequence (Q04912 310-1400 limits assumed): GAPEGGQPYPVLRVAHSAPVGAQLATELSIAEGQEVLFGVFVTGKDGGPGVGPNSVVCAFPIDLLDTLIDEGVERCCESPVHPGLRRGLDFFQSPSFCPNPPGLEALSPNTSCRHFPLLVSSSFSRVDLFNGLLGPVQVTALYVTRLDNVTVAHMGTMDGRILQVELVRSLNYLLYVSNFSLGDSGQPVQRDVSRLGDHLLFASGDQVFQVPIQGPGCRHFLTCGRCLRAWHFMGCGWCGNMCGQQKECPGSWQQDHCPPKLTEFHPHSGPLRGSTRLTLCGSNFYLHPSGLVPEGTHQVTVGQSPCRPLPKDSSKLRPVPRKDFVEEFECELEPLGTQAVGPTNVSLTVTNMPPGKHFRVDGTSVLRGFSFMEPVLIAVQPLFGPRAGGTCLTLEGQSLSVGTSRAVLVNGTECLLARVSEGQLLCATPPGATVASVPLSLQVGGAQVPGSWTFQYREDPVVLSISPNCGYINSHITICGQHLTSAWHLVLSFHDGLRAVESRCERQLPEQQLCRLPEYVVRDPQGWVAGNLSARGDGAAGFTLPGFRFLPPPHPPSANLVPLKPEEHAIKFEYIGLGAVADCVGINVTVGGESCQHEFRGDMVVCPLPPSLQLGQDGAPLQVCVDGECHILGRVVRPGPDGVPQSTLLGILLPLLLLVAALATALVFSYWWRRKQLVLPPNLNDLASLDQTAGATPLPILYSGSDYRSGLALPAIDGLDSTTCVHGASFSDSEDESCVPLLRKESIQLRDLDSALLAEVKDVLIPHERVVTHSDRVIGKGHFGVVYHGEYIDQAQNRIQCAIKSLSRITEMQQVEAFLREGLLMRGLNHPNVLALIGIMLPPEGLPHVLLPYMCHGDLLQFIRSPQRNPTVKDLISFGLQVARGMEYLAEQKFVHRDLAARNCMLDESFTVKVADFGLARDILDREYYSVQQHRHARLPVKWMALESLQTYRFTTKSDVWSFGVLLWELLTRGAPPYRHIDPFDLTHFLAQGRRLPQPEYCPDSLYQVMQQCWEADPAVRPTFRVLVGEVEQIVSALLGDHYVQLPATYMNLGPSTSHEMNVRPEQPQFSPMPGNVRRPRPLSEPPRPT
Ephrin type-A receptor 8 (Homo sapiens), sequence (P29322 whole entry, the tested form may be a part): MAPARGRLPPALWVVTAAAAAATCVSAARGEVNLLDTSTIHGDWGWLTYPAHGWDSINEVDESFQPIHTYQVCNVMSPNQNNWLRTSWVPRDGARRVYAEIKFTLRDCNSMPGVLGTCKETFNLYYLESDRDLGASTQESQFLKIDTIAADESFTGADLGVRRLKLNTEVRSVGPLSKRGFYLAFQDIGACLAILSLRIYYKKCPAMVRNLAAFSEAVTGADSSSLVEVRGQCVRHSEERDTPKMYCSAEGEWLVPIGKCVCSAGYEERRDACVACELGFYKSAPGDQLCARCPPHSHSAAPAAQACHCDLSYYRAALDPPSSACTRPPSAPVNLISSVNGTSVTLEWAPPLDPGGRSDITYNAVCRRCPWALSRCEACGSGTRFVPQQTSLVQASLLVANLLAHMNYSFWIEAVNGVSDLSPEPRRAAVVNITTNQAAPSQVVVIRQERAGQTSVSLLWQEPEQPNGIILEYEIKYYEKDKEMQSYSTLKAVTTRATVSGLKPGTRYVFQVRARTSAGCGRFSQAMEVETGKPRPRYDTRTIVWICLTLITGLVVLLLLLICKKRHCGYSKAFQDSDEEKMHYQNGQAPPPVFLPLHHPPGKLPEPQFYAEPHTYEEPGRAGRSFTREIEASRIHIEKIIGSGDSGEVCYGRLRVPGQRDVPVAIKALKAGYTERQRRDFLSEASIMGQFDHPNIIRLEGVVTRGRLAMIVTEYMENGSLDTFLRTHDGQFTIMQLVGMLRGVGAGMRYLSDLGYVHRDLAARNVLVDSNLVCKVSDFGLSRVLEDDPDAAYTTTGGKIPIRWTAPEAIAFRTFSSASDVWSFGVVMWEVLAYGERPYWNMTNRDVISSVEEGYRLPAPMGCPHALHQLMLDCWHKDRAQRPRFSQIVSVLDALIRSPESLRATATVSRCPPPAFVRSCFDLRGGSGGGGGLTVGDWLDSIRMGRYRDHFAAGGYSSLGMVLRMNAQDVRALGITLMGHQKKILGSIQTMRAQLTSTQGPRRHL
Ribosomal protein S6 kinase alpha-4 (Homo sapiens), sequence (O75676 whole entry, looked up, the tested form may be a part): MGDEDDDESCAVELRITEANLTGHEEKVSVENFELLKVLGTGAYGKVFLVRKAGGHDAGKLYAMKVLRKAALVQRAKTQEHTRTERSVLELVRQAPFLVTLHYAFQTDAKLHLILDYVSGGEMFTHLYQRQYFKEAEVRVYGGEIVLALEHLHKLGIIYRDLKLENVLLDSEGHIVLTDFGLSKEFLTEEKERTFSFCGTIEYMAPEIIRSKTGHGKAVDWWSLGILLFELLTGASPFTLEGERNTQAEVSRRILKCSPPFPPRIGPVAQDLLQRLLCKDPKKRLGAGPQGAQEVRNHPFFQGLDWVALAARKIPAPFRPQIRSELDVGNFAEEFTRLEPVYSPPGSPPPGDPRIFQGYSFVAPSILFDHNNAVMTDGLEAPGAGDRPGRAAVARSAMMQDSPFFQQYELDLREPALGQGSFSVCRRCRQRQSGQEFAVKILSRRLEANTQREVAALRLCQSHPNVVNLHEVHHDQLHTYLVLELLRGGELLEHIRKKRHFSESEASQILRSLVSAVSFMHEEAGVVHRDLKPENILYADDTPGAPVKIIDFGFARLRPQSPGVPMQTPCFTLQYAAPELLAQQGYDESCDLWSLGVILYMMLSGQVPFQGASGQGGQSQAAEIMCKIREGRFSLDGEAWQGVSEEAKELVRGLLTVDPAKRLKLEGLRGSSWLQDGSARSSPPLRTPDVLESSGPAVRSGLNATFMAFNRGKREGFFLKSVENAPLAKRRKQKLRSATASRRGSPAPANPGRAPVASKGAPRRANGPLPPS
Serine/threonine-protein kinase 26 (Homo sapiens), sequence (Q9P289 2-416 limits assumed): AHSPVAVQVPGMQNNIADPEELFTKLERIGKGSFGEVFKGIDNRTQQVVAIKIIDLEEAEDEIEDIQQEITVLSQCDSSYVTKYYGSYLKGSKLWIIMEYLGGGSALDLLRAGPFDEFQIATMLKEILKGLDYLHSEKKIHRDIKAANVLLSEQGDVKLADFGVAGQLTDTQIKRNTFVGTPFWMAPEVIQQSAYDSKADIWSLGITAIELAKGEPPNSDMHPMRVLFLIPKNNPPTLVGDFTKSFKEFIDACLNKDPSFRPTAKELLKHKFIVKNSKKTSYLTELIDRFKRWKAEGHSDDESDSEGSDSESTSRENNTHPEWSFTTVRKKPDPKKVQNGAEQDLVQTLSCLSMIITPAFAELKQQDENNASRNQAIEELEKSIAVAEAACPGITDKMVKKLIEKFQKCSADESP
Phosphatidylinositol 4-phosphate 5-kinase type-1 alpha (Homo sapiens), sequence (Q99755 whole entry, the tested form may be a part): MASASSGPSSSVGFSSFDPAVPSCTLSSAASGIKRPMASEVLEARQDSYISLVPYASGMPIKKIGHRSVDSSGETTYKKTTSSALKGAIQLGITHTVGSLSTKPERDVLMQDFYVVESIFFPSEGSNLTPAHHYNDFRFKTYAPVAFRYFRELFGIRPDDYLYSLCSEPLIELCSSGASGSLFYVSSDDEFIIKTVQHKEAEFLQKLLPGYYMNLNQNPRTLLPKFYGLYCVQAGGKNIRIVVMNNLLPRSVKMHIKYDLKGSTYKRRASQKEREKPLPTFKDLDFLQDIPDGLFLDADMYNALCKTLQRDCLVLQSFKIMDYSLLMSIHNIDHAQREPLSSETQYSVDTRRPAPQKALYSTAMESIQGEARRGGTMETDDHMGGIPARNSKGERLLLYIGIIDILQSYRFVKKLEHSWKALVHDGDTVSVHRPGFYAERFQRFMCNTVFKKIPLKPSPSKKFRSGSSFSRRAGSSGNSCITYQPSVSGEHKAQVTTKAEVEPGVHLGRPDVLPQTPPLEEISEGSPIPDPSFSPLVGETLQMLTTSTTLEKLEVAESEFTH
Calcium/calmodulin-dependent protein kinase type 1G (Homo sapiens), sequence (Q96NX5 whole entry, the tested form may be a part): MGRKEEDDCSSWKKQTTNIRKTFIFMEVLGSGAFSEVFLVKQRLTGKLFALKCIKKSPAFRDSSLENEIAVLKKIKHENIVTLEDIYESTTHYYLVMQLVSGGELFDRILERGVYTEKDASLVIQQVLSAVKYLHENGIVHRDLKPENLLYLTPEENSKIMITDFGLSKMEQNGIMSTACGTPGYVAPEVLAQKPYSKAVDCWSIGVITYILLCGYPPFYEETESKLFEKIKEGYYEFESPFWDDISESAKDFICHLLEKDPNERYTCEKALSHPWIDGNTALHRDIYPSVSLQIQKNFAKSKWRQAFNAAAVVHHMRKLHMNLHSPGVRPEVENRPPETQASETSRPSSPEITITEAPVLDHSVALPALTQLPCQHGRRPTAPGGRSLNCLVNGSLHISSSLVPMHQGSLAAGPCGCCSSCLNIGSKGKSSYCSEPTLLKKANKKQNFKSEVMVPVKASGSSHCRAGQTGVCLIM
Serine/threonine-protein kinase 17B (Homo sapiens), sequence (O94768 whole entry, the tested form may be a part): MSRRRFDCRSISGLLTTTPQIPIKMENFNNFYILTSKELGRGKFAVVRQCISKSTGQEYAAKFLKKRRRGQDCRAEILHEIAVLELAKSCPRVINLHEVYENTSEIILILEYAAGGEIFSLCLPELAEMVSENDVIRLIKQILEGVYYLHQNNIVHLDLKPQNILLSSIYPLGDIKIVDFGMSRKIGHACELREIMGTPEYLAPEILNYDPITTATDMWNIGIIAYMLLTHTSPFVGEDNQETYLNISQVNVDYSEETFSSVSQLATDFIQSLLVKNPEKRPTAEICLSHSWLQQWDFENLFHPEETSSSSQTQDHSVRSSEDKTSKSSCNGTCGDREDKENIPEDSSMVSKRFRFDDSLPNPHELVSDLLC

Question: Which results are given for C=CC(=O)Nc1cc(Nc2ncc(Cl)c(Nc3ccccc3S(=O)(=O)C(C)C)n2)c(OC)cc1N(C)CCN(C)C?
Answer: pEC50 (BaF3): < 5.30; Tmax [1]: 1.17 h; Activity [2]: 72%; Activity [3]: 92%; Activity [4]: 95%; Activity [5]: 45%; Activity [6]: 94%; Activity [7]: 100%; Activity [8]: 97%; Activity [9]: 0%; Activity [10]: 37%; Activity [11]: 5.7%; Activity [12]: 0%; Activity [13]: 57%; Activity [14]: 100%; Activity [15]: 29%; Activity [16]: 91%; Activity [17]: 15%; Activity [18]: 100%; Activity [19]: 44%; Activity [20]: 68%; Activity [21]: 12%; Activity [22]: 42%; Activity [23]: 67%
